In ChEMBL document CHEMBL1129609, “Synthesis and antiviral activity evaluation of some new aminoadamantane derivatives. 2” (1996):
≈ marks a conversion by molar mass, not a printed value.

Legend:
[1] = system: Human immunodeficiency virus 2; assay: Antiviral activity against HIV-2 virus infected CEM cell lines.; format: functional, CCRF-CEM
CCRF-CEM [2] = assay: Cytotoxicity against CEM cell lines.; format: functional; details: Homo sapiens
[3] = system: Human immunodeficiency virus 1; assay: Antiviral activity against HIV-1 virus infected CEM cell lines.; format: functional, CCRF-CEM
Human alphaherpesvirus 1 [4] = assay: Antiviral activity against HSV-1 virus infected HEF cell lines.; format: functional
How it was run: (§1)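 Human embryonic fibroblasts, from embryonic lung or embryonic skin-muscle, infected with the virus. Endpoint is the minimum inhibitory concentration that reduces virus-induced cytopathicity by 50%. Values are averages of at least two separate experiments.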

Human alphaherpesvirus 2 = assay: Antiviral activity against HSV-2 virus infected HEF cell lines.; format: functional; how it was run: as §1
Human alphaherpesvirus 1 [5] = assay: Antiviral activity against TK-HSV-1 virus infected HEF cell lines.; format: functional; how it was run: as §1
HEF [6] = assay: Effects on cell morphology of HEF cell lines.; format: functional; details: Homo sapiens
How it was run: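 Human embryonic skin-muscle fibroblasts were examined under the microscope for changes in normal cell morphology. The value is the minimum concentration causing a microscopically detectable alteration, averaged from at least two separate experiments.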

Vaccinia virus = assay: Antiviral activity against vaccinia virus infected HEF cell lines.; format: functional; details: Orthopoxvirus vaccinia; how it was run: as §1
Enterovirus C = assay: Antiviral activity against polio 1 virus infected HeLa cell lines.; format: functional
How it was run: (§2)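 Vero (African green monkey kidney), HeLa (human epithelial) or HEL (human embryonic lung) cell monolayers infected with the virus. Readout is the minimum inhibitory concentration that reduces virus-induced cytopathicity by 50%. Values are averages of at least two separate experiments.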

[7] = system: Vesicular stomatitis virus; assay: Antiviral activity against vesicular stomatitis virus infected HeLa cell lines.; format: functional; how it was run: as §2
Coxsackievirus B4 [8] = assay: Antiviral activity against Coxsackie B4 virus infected HeLa cell lines.; format: functional; details: Enterovirus B; how it was run: as §2
Human betaherpesvirus 5 = assay: Antiviral activity against HCMV virus infected HEL cell lines.; format: functional; how it was run: as §2
Human alphaherpesvirus 3 [9] = assay: Antiviral activity against TK+VZV virus infected HEL cell lines.; format: functional; how it was run: as §2
Human alphaherpesvirus 3 [10] = assay: Antiviral activity against TK-VZV virus infected HEL cell lines.; format: functional; how it was run: as §2
HEL [11] = assay: Inhibition of HEL cell proliferation.; format: functional; details: Homo sapiens
How it was run: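 Human embryonic lung fibroblasts were used for the proliferation assay. The value is the concentration that reduces cell proliferation by 50%, averaged from at least two separate experiments.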

MDCK [12] = assay: Antiviral activity tested against influenza A,H1N1 virus infected MDCK cell lines.; format: functional; details: Canis lupus familiaris
[13] = Antiviral activity against influenza A,H3N2 virus infected MDCK cell lines.; format: functional
Influenza B virus = assay: Antiviral activity against influenza B virus infected MDCK cell lines.; format: functional
MDCK [14] = assay: Antiviral activity of compound was tested against morphology virus infected MDCK cell lines.; format: functional; details: Canis lupus familiaris
Semliki Forest virus = assay: Antiviral activity against Semliki forest virus infected Vero cell lines.; format: functional; how it was run: as §2
Coxsackievirus B4 [15] = assay: Antiviral activity against Coxsackie B4 virus infected vero cell lines.; format: functional; details: Enterovirus B; how it was run: as §2
Vero [16] = assay: Effects on cell morphology of Vero cell lines.; format: functional; details: Chlorocebus sabaeus
How it was run: (§3)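 HeLa (human epithelial) or Vero (African green monkey kidney) cells were examined under the microscope for changes in normal morphology. The value is the minimum concentration causing a detectable alteration, averaged from at least two separate experiments.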

Human respirovirus 3 = assay: Antiviral activity against parainfluenza 3 virus infected Vero cell lines.; format: functional; how it was run: as §2
[17] = system: Mammalian orthoreovirus 1; assay: Antiviral activity against Reo 1 virus infected vero cell lines.; format: functional; how it was run: as §2
Sindbis virus = assay: Antiviral activity against sindbis virus infected Vero cell lines.; format: functional; how it was run: as §2
[18] = Antiviral activity against influenza A,H2N2 virus infected MDCK cell lines.; format: functional
HeLa [19] = assay: Effects on cell morphology of HeLa cell lines.; format: functional; details: Homo sapiens; how it was run: as §3
[20] = system: Vesicular stomatitis virus; assay: Antiviral activity against vesicular stomatitis virus infected HEF cell lines.; format: functional; how it was run: as §1
MDCK [21] = assay: Antiviral activity of compound was tested against morphology virus infec+ted MDCK cell lines.; format: functional; details: Canis lupus familiaris
CCRF-CEM [22] = assay: Antiviral activity of compound was tested against viability virus infected CEM cell lines.; format: functional; details: Homo sapiens
CCRF-CEM [23] = assay: Antiviral activity of compound were tested against HIV-2 virus infected CEM cell lines.; format: functional; details: Homo sapiens
HEF [24] = assay: Antiviral activity of compound was tested against HSV-2 virus infected HEF cell lines.; format: functional; details: Homo sapiens; how it was run: as §1
HEF [25] = assay: Antiviral activity of compound was tested against TK-HSV-1 virus infected HEF cell lines.; format: functional; details: Homo sapiens; how it was run: as §1
HEF [26] = assay: Antiviral activity of compound was tested against morphology virus infected HEF cell lines.; format: functional; details: Homo sapiens
HEF [27] = assay: Antiviral activity of compound was tested against vaccinia virus infected HEF cell lines.; format: functional; details: Homo sapiens; how it was run: as §1
HEL [28] = assay: Antiviral activity of compound was tested against proliferation virus infected HEL cell lines.; format: functional; details: Homo sapiens
HeLa [29] = assay: Antiviral activity of compound was tested against morphology virus infected HeLa cell lines.; format: functional; details: Homo sapiens
HeLa [30] = assay: Antiviral activity of compound was tested against polio-1 virus infected HeLa cell lines.; format: functional; details: Homo sapiens; how it was run: as §2
HEL [31] = assay: Antiviral activity of compound was tested against HCMV virus infected HEL cell lines.; format: functional; details: Homo sapiens; how it was run: as §2
HEL [32] = assay: Antiviral activity of compound was tested against TK+VZV virus infected HEL cell lines.; format: functional; details: Homo sapiens; how it was run: as §2
HEL [33] = assay: Antiviral activity of compound was tested against TK-VZV virus infected HEL cell lines.; format: functional; details: Homo sapiens; how it was run: as §2
HeLa [34] = assay: Antiviral activity of compound was tested against Coxsackie B4 virus infected HeLa cell lines.; format: functional; details: Homo sapiens; how it was run: as §2
MDCK [35] = assay: Antiviral activity of compound was tested against influenza A,H3N2 virus infected MDCK cell lines.; format: functional; details: Canis lupus familiaris
MDCK [36] = assay: Antiviral activity of compound was tested against influenza […] virus infected MDCK cell lines; format: functional; details: Canis lupus familiaris
Vero [37] = assay: Antiviral activity of compound was tested against sindbis virus infected vero cell lines.; format: functional; details: Chlorocebus sabaeus; how it was run: as §2
Vero [38] = assay: Antiviral activity of compound were tested against semliki forest virus infected vero cell lines.; format: functional; details: Chlorocebus sabaeus; how it was run: as §2
Vero [39] = assay: Antiviral activity of compound was tested against Coxsackie B4 virus infected vero cell lines.; format: functional; details: Chlorocebus sabaeus; how it was run: as §2
Vero [40] = assay: Antiviral activity of compound was tested against parainfluenza 3,[…] virus infected Vero cell lines.; format: functional; details: Chlorocebus sabaeus; how it was run: as §2
Vero [41] = assay: Antiviral activity of compound was tested against reo1 virus infected vero cell lines.; format: functional; details: Chlorocebus sabaeus; how it was run: as §2
Vero [42] = assay: Antiviral activity of compound was tested against morphology virus infected Vero cell lines.; format: functional; details: Chlorocebus sabaeus
CCRF-CEM [43] = assay: Antiviral activity of compound was tested against HIV-1 virus infected CEM cell lines.; format: functional; details: Homo sapiens

Work on `C1CNC(C23CC4CC(CC(C4)C2)C3)C1` (centres undefined) yielded an MIC50 [1] greater than 40 µg/mL, an MIC50 (CCRF-CEM [2]) of 56 µg/mL (≈ 273 µM) and an MIC50 [3] greater than 40 µg/mL. It also gave an MIC50 (Human alphaherpesvirus 1 [4]) greater than 40 µg/mL, an MIC50 (Human alphaherpesvirus 2) greater than 40 µg/mL and an MIC50 (Human alphaherpesvirus 1 [5]) greater than 40 µg/mL. It also gave an MIC50 (HEF [6]) of 100 µg/mL (≈ 487 µM), an MIC50 (Vaccinia virus) greater than 40 µg/mL and an MIC50 (Enterovirus C) greater than 100 µg/mL. The MIC50 [7] was greater than 100 µg/mL, the MIC50 (Coxsackievirus B4 [8]) was greater than 100 µg/mL and the MIC50 (Human betaherpesvirus 5) was greater than 50 µg/mL. It also gave an MIC50 (Human alphaherpesvirus 3 [9]) greater than 50 µg/mL, an MIC50 (Human alphaherpesvirus 3 [10]) greater than 50 µg/mL and an MIC50 (HEL [11]) greater than 50 µg/mL. For the same compound, the MIC50 (MDCK [12]) was 15.8 µg/mL (≈ 76.9 µM), the MIC50 [13] was 12.4 µg/mL (≈ 60.4 µM) and the MIC50 (Influenza B virus) was 12 µg/mL (≈ 58.4 µM). It also gave an MIC50 (MDCK [14]) of 250 µg/mL (≈ 1220 µM), an MIC50 (Semliki Forest virus) greater than 200 µg/mL and an MIC50 (Coxsackievirus B4 [15]) greater than 200 µg/mL. The MIC50 (Vero [16]) was 400 µg/mL (≈ 1950 µM), the MIC50 (Human respirovirus 3) was greater than 200 µg/mL and the MIC50 [17] was greater than 200 µg/mL. The MIC50 (Sindbis virus) was greater than 200 µg/mL, the MIC50 [18] was 0.6 µg/mL (≈ 2.92 µM) and the MIC50 (HeLa [19]) was greater than 200 µg/mL. It also gave an MIC50 [20] greater than 40 µg/mL.

Compound `CCN1CCCCC12C1CC3CC(C1)CC2C3` (centres undefined) has an MIC50 [1] greater than 200 µg/mL, an MIC50 (CCRF-CEM [2]) greater than 200 µg/mL and an MIC50 [3] of 200 µg/mL (≈ 857 µM). For the same compound, the MIC50 (Human alphaherpesvirus 1 [4]) was greater than 200 µg/mL, the MIC50 (Human alphaherpesvirus 2) was greater than 200 µg/mL and the MIC50 (Human alphaherpesvirus 1 [5]) was greater than 200 µg/mL. For the same compound, the MIC50 (HEF [6]) was 100 µg/mL (≈ 428 µM), the MIC50 (Vaccinia virus) was greater than 200 µg/mL and the MIC50 (Enterovirus C) was greater than 400 µg/mL. It also gave an MIC50 [7] greater than 400 µg/mL, an MIC50 (Coxsackievirus B4 [8]) greater than 400 µg/mL and an MIC50 (Human betaherpesvirus 5) greater than 50 µg/mL. The MIC50 (Human alphaherpesvirus 3 [9]) was greater than 50 µg/mL, the MIC50 (Human alphaherpesvirus 3 [10]) was greater than 50 µg/mL and the MIC50 (HEL [11]) was greater than 50 µg/mL. The MIC50 (MDCK [12]) was 4.4 µg/mL (≈ 18.9 µM), the MIC50 [13] was greater than 65 µg/mL and the MIC50 (Influenza B virus) was greater than 80 µg/mL. The MIC50 (MDCK [21]) was greater than 250 µg/mL, the MIC50 (Semliki Forest virus) was greater than 400 µg/mL and the MIC50 (Coxsackievirus B4 [15]) was greater than 400 µg/mL. It also gave an MIC50 (Vero [16]) greater than 400 µg/mL, an MIC50 (Human respirovirus 3) greater than 400 µg/mL and an MIC50 [17] greater than 400 µg/mL. The MIC50 (Sindbis virus) was greater than 400 µg/mL, the MIC50 [18] was 31 µg/mL (≈ 133 µM) and the MIC50 (HeLa [19]) was greater than 400 µg/mL. The MIC50 [20] was greater than 200 µg/mL.

`CCN1CCOCC12C1CC3CC(C1)CC2C3` (centres undefined) showed an MIC50 (CCRF-CEM [22]) greater than 200 µg/mL, an MIC50 (CCRF-CEM [23]) greater than 200 µg/mL and an MIC50 (Human alphaherpesvirus 1 [4]) greater than 400 µg/mL. It also gave an MIC50 (HEF [24]) greater than 400 µg/mL, an MIC50 (HEF [25]) greater than 400 µg/mL and an MIC50 (HEF [26]) greater than 400 µg/mL. For the same compound, the MIC50 (HEF [27]) was greater than 400 µg/mL, the MIC50 (HEL [28]) was greater than 50 µg/mL and the MIC50 (HeLa [29]) was greater than 400 µg/mL. The MIC50 (HeLa [30]) was greater than 400 µg/mL, the MIC50 [7] was greater than 400 µg/mL and the MIC50 (HEL [31]) was greater than 50 µg/mL. For the same compound, the MIC50 (HEL [32]) was greater than 50 µg/mL, the MIC50 (HEL [33]) was greater than 50 µg/mL and the MIC50 (HeLa [34]) was greater than 400 µg/mL. It also gave an MIC50 (MDCK [12]) greater than 10 µg/mL, an MIC50 (MDCK [35]) greater than 57 µg/mL and an MIC50 (MDCK [36]) greater than 80 µg/mL. It also gave an MIC50 (MDCK [14]) greater than 250 µg/mL, an MIC50 (Vero [37]) greater than 400 µg/mL and an MIC50 (Vero [38]) greater than 400 µg/mL. The MIC50 (Vero [39]) was greater than 400 µg/mL, the MIC50 (Vero [40]) was greater than 400 µg/mL and the MIC50 (Vero [41]) was greater than 400 µg/mL. It also gave an MIC50 [18] of 10.5 µg/mL (≈ 44.6 µM), an MIC50 (Vero [42]) greater than 400 µg/mL and an MIC50 (CCRF-CEM [43]) of 158 µg/mL (≈ 671 µM). For the same compound, the MIC50 [20] was greater than 400 µg/mL.
